Compound activity as filed in PubChem BioAssay.
Sampled rows, rich in hits. Any-hit rate of the full collection: about 3.5%.
RGS4 inh: human RGS4 inhibition. 0.45% of 310,000 active. P49798. B-score at 10 µM. HEK293 M3R/RGS4 inducible, Fluo-4 calcium flux; stronger effect = higher value; triggered by carbachol at its EC20;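 active means B-score, a plate-corrected calcium signal, over three deviations above library mean, with baseline fluorescence within five deviations of library mean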;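 further: RGS4 expression induced by doxycycline in cells with stable M3 receptor; B-score is computed from the integrated fluorescence ratio over baseline after carbachol; higher B-score means a larger calcium signal and so more RGS4 inhibition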
Target sequence (P49798 whole entry, looked up): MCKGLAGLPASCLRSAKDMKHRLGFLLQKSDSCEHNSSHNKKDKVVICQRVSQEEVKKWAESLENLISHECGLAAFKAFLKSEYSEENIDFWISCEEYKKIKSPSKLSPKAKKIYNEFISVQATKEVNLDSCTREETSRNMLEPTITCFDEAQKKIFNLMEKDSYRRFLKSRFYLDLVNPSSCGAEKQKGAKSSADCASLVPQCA
RGS4 pot: potentiators or activators of RGS4; HEK293 M3R/inducible RGS4, carbachol calcium flux Fluo4; stronger effect = lower value; B-score at 10 µM; 0.92% of 310,000 active; AID 463111;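 active means B-score of the integrated calcium signal more than 4 SD below the library mean, with starting fluorescence not abnormally high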;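 further: negative B-score means reduced calcium response which marks RGS4 activation or potentiation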
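Test system: HEK293 cells with stable M3R and inducible RGS4; also added: carbachol at ECmax as muscarinic agonist stimulus; schedule: dye loading 30 min 37 °C, buffer rest 30 min RT; technique: kinetic calcium fluorescence imaging with Fluo4-AM dye, 2 µM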
MrgX1 antag: antagonists of human MrgX1 receptor | Q96LB2 | MRGX1-HEK293 calcium flux, Fluo-4, BAM8-22 antagonism; stronger effect = lower value | B-score at 10 µM | 1.3% of 310,000 active;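 active means calcium-response B-score plate-corrected more than 3 library SD below zero, starting fluorescence within 5 deviations, no agonist response on first addition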;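 further: peak minus trough fluorescence over baseline after final BAM8-22 challenge near maximal dose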
Target sequence (Q96LB2 whole entry, looked up): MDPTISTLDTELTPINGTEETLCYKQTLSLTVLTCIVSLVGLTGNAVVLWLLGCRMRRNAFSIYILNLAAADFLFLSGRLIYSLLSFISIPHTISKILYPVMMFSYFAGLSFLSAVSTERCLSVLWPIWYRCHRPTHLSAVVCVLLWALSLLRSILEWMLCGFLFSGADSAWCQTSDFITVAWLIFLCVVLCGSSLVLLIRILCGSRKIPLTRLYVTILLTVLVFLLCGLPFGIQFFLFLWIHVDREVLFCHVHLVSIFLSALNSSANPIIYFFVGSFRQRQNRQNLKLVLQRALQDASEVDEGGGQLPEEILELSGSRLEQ
MrgX1 agonist: agonists of human MrgX1 receptor | Q96LB2 | MrgX1-HEK293 cells, Fluo-4 calcium fluorescence, agonist mode; stronger effect = higher value | B-score at 10 µM | 0.44% of 310,000 active | AID 588627;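 active means calcium response B-score plate-corrected fluorescence ratio at least 3 library SD, with starting fluorescence B-score inside 5 SD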
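System: HEK293 cells stably expressing human MrgX1 receptor; Dosing: test compound in the initial addition of three; Schedule: overnight plating, then 30 min 37 °C plus 30 min room-temperature dye loading; Detection: kinetic calcium dye fluorescence, Fluo-4 NW; Controls: per-plate positive and negative controls for Z′ factor.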
MrgX1 allo act: human MrgX1 positive allosteric modulation, primary screen; Q96LB2; MrgX1-HEK293, Fluo-4 calcium flux, FDSS; stronger effect = higher value; B-score at 10 µM; 0.63% of 310,000 active;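 active means plate-corrected calcium response at least 3 library SD above typical, normal starting fluorescence, not activating the receptor alone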;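 further: compound read alongside a low EC10 to EC30 dose of BAM8-22 agonist; peak minus trough fluorescence over baseline measured at the second addition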
An asterisk follows results filed as active; i = inactive; / = no result given.

SMILES	RGS4 inh	RGS4 pot	MrgX1 antag	MrgX1 agonist	MrgX1 allo act
CCOC(=O)CCS(=O)(=O)c1ccc(-c2ccc(S(=O)(=O)CCC(=O)OCC)cc2)cc1	i	i	-7.1*	i	i
O=P(CCCCCCCCCP(=O)(c1ccccc1)c1ccccc1)(c1ccccc1)c1ccccc1	i	-7*	i	i	i
Cc1ccc(C)c(CNS(=O)(=O)c2c(C)[nH]c(C)c2C(=O)N2CCCCC2)c1	i	i	i	i	i
COc1ccc(NC(=O)CSc2nnc(-c3ccncc3)n2CC2CCCO2)c(OC)c1 (configuration not stated)	i	i	i	i	i
COc1ccc(CN2CCCC(C(=O)c3ccc(SC)cc3)C2)cc1Cn1cccn1 (configuration not stated)	i	i	i	i	i
CCCCc1cc(=O)oc2cc(C)cc(OCC(=O)NC(Cc3ccc(Cl)cc3)C(=O)O)c12 (configuration not stated)	i	-8.4*	i	i	i
COC1=C/C(=C/c2c(N)n3c(nc2=O)sc2cc(S(C)(=O)=O)ccc23)C=CC1=O	i	i	i	i	10*
COc1cc(/C=C2\SC(=S)N(Nc3ccccc3)C2=O)ccc1O	i	i	i	i	i
CN(C)CCNC(=O)c1cccc(S(=O)(=O)Nc2ccc(F)cc2)c1	i	i	i	i	i
OC(c1ccccc1)(C1CCCCC1)C(CN1CCOCC1)c1ccccc1 (configuration not stated)	i	i	-8.2*	i	i
c1ccc(Nc2nc(-c3ccccn3)cs2)cc1	i	i	i	i	i
Cc1ncoc1C(=O)N1CCCC(C(=O)c2ccc(Oc3ccccc3)cc2)C1 (configuration not stated)	i	i	i	i	i
COc1ccccc1-c1nc2ccc(Cl)cc2c(=O)n1O	i	i	i	i	i
COc1ccc(-n2c3c(cc(C#N)c2=O)C(=O)CCC3)cc1	i	i	i	i	11*
Cc1cc(C)c2sc(N(CCCN(C)C)C(=O)c3ccc(S(=O)(=O)N(C)C4CCCCC4)cc3)nc2c1	i	-8*	i	i	i
Fc1ccccc1COc1ccc(Br)cc1CNCc1ccncc1	i	-9.6*	i	i	i
O=C(COc1cccc(F)c1)N[C@@H](Cc1ccccc1)c1nc2ccccc2[nH]1	i	i	i	i	i
COc1ccc(-c2csc3ncnc(NCCCO)c23)cc1	i	i	i	33*	i
O=C(Nc1nc(-c2cccs2)cs1)c1ccc(Cl)cc1	i	i	i	i	i
COc1cc2c(cc1NC(=S)Nc1cccc(C(F)(F)F)c1)oc1ccccc12	i	i	-5.7*	i	i
O=c1/c(=C\c2ccc(O)cc2)sc2n1C(c1ccccc1)C(c1ccccc1)=NN=2 (configuration not stated)	i	i	i	i	13*
O=[N+]([O-])c1cncc([N+](=O)[O-])c1Nc1ccccc1Cl	i	i	i	i	i
CO/N=C/C(=N\Nc1cc(OC)cc(OC)c1)C(=O)c1ccccc1	i	i	-5.4*	i	i
O=C(Nc1ccc(CN2CCOCC2)cc1)c1ccc(Cl)cc1	i	i	i	i	i
Cc1cccc(C)c1-n1cccc1/C=C1\SC(=S)N(c2cccc(C(=O)O)c2)C1=O	i	-7.6*	i	i	i
SMILES	RGS4 inh	RGS4 pot	MrgX1 antag	MrgX1 agonist	MrgX1 allo act
N#C/C(=C/c1ccc(F)cc1)C(N)=S	i	i	i	28*	i
CCCCN1C(=O)/C(=C/C=C2\N(C)c3ccccc3C2(C)C)SC1=S	i	i	-15*	i	i
C#CCSc1ncc(-c2ccccc2)cn1	i	i	-7.5*	i	i
CN1CCN(CCC(=O)N2c3ccccc3Sc3ccc(Cl)cc32)CC1	i	i	i	i	i
COc1ccc(Cl)cc1-c1nc(SCC(N)=O)n[nH]1	i	i	i	i	i
CCCCCCCCCC(=O)N/N=C(\C)c1cccnc1	i	i	i	i	i
CN1CCCc2cc3c(C(F)(F)F)cc(=O)oc3nc21	i	-8*	i	i	i
Cc1ccc(N2C(=O)c3ccccc3C2C(=O)c2ccc(C)c(C)c2O)cc1 (configuration not stated)	i	-7*	i	i	i
Cc1ccc(S(=O)(=O)N(C)/N=C/C=C/c2ccccc2)cc1	i	i	i	i	i
COC(=O)c1cn(CC(=O)Nc2ccccc2C)c2ccccc12	i	i	i	i	i
Nc1nc(SCCO)[nH]c(=O)c1NC(=O)c1ccc(Br)o1	i	i	i	i	i
COC(=O)C(=C/C(C)=C/c1cccnc1)C(=O)OC	i	i	i	i	i
CCOC(=O)C1CCN(S(=O)(=O)c2ccc3c(c2)CC(=O)N3C)CC1	i	i	i	39*	i
Cc1ccccc1NC(=S)N1CCN(Cc2ccc3c(c2)OCO3)CC1	i	i	i	i	i
Cc1cccc(N=C2C(=O)Nc3c(Cl)cccc32)c1	i	i	i	28*	i
CC(C)(C)c1ccc(S(=O)(=O)N2CCN(c3ccccn3)CC2)cc1	i	i	i	i	i
CCN(CC)c1ccc(NC(=O)COc2ccc(N(C)S(=O)(=O)c3cccs3)cc2)cc1	i	i	i	i	7.9*
CC(C)n1cc(/C=N/Nc2ccc(C(=O)O)cc2)c2ccccc21	i	i	i	i	i
Cc1ccc(S(=O)(=O)NCCCCCC(=O)Nc2cccc(C)c2)cc1	i	i	i	i	i
COc1ccc(Cc2noc(CN(C)CC(O)c3ccccc3)n2)cc1OC (configuration not stated)	i	i	-5.2*	i	i
COc1ccc(S(=O)(=O)CCC(=O)Nc2cccc(OC)c2)cc1	i	i	i	i	i
O=C(CSc1nnc(NC2CCCCC2)s1)Nc1ccc2c(c1)C(=O)c1ccccc1C2=O	i	i	i	i	i
Cc1ccccc1N/N=C/c1c(C)nc2ccccn12	i	i	i	i	8.5*
O=C(CN1C(=O)NC2(CCCC2)C1=O)Nc1cc(Cl)ccc1N1CCOCC1	i	i	i	i	i
CC(C)N1CCc2c(sc(NC(=O)CN3C(=O)c4ccccc4C3=O)c2C(N)=O)C1	i	i	i	i	i
CN1CCN(C(=O)CSc2nc(-c3cccs3)ccc2C#N)CC1	i	i	i	46*	i
